Shown is part of a subset that was picked to be rich in hits.
E-sel inducer: induces E-selectin expression in human endothelial cells; HUVEC E-selectin immunofluorescence imaging; normalized: neutral wells 0, TNF-alpha wells 100; actives 0.37% (n = 260,000); activation, % at 7.58 µM; AID 686992;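 active = mean E-selectin-positive cell signal at least 10% of the positive control, reached in at least 60% of replicates, without over 20% cell loss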
Target sequence (P16581 whole entry, looked up): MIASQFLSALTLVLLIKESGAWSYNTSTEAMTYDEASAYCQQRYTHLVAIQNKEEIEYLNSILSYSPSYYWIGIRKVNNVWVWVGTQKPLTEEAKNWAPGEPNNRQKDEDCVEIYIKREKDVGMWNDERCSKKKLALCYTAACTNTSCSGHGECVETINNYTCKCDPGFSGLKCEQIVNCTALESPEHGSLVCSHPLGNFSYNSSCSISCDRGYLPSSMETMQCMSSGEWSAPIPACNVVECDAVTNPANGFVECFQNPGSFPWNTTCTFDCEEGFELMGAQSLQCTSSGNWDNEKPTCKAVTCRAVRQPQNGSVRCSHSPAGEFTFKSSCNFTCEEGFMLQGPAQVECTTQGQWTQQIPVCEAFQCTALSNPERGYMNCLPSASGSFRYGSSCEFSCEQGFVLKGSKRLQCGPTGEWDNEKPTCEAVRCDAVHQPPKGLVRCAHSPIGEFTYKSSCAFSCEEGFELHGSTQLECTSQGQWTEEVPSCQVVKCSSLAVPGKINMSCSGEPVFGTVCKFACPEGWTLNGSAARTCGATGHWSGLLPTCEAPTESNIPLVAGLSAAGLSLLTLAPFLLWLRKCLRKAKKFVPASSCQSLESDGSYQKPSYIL
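Assay system: HUVEC primary endothelial cells. Input: 3,000 HUVEC seeded per well. Doses: one compound dose added by pin transfer. Read-out basis: % PE-positive cells. Benchmarks: TNF-alpha high, DMSO low. Detection: immunofluorescence imaging. Buffer or medium: EGM-2, gelatin.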
The depositor's hits bear a star; ! = not active in a repeat.

SMILES	E-sel inducer
COc1ccc(NC(=O)N(C)C[C@@H]2Oc3ccc(NC(=O)Cc4ccccc4)cc3CC(=O)N([C@@H](C)CO)C[C@@H]2C)cc1	-5.8
CNC[C@H]1Oc2ncc(-c3cccc(F)c3)cc2C(=O)N([C@H](C)CO)C[C@H]1C	0.0
O=C(c1ccccc1F)N1CC2(C1)[C@H](c1ccccc1)[C@H](CO)N2CC1CC1	-0.1
COc1ccc(NC(=O)Nc2ccc3c(c2)CC(=O)N([C@H](C)CO)C[C@@H](C)[C@@H](CN(C)S(=O)(=O)c2ccc(OC)cc2)O3)cc1	0.2
COCC(=O)N(C)C[C@@H]1Oc2cc(-c3ccc(F)cc3)ccc2S(=O)(=O)N([C@H](C)CO)C[C@H]1C	57.8*!
COc1cc(C(=O)NCC(=O)NNC(=O)C2COc3ccccc3O2)cc(OC)c1OC (configuration not stated)	151.6*
CS(=O)(=O)N1[C@@H]2c3ccc(-c4cccc(F)c4)c(=O)n3C[C@H]1[C@H](CO)[C@H]2C(=O)N1CCOCC1	0.3
Cc1ccc(S(=O)(=O)N(C)C[C@@H]2OCc3cn(nn3)CCCC(=O)N([C@@H](C)CO)C[C@@H]2C)cc1	-0.1
CCCC(=O)Nc1ccc2c(c1)OC[C@H](C)N(C(=O)CC)C[C@H](C)[C@H](OC)CN(C)C2=O	-0.4
COC(=O)c1sc2nc(SCc3ccccc3C)n(N)c(=O)c2c1C	-0.9
Cc1ccc(S(=O)(=O)Nc2ccc3c(c2)C(=O)N([C@H](C)CO)C[C@@H](C)[C@H](CN(C)S(=O)(=O)c2cccs2)O3)cc1	1.5
C[C@@H]1CN([C@@H](C)CO)C(=O)c2ccccc2-c2ccccc2CO[C@H]1CN(C)S(=O)(=O)c1ccc([N+](=O)[O-])cc1	0.4
C[C@H](CO)N1C[C@H](C)[C@H](CN(C)C(=O)Nc2ccc(F)cc2)Oc2ccc(NC(=O)CCC(F)(F)F)cc2CC1=O	-0.5
O=S(=O)(c1cccc(F)c1)N1CC[C@@H]2[C@H]1c1cc(C#Cc3cccc(F)c3)ccc1N[C@@H]2CO	-0.8
Cc1c(C(=O)NCc2ccco2)oc2ccccc12	48.4*
COc1cccc(C(=O)Nc2ccc3c(c2)OC[C@@H](C)N(C(=O)C2CCC2)C[C@@H](C)[C@H](OC)CN(C)C3=O)c1	-0.1
CCNC(=O)c1cc2c(c(-c3cccc(-c4cccc(F)c4)c3)n1)[C@@H](CCO)N([S@](=O)C(C)(C)C)C2	0.0
CO[C@H]1CN(C)C(=O)c2cc(NC(=O)c3ccccc3F)ccc2OC[C@@H](C)N(C(=O)c2ccccc2F)C[C@H]1C	0.0
O=[N+]([O-])c1ccc(N=Nc2ncc[nH]2)cc1	30.1*
CO[C@H]1CN(C)C(=O)c2ccc(NC(=O)c3ccccc3)cc2OC[C@H](C)N(C(C)=O)C[C@H]1C	0.2
CCCNC(=O)N(C)C[C@H]1Oc2ncc(C3=CCCC3)cc2C(=O)N([C@H](C)CO)C[C@H]1C	-0.1
CN(CC(=O)Nc1ccccc1)CC(=O)Nc1ccc(F)cc1	12.6
C[C@@H]1CN([C@@H](C)CO)C(=O)c2cccc(NC(=O)Nc3cccc4ccccc34)c2O[C@H]1CN(C)C(=O)Nc1ccc(F)cc1	-1.9
Cc1ccc(CN2CCNC(=O)C2CC(=O)O)o1 (configuration not stated)	0.0
C[C@H]1CN([C@@H](C)CO)C(=O)Cc2cc(NS(=O)(=O)c3ccc(Cl)cc3)ccc2O[C@H]1CN(C)C(=O)Nc1cccc2ccccc12	19.6
SMILES	E-sel inducer
O=C(c1ccco1)N1CCN(C(=O)C2CC2)CC1	36.9*
C[C@@H]1CN([C@@H](C)CO)C(=O)Cc2cc(NC(=O)Nc3ccc4c(c3)OCO4)ccc2O[C@H]1CN(C)C	384.1*
COc1cccc(C2C(=O)c3ccccc3C2=O)c1	65.5*
C[C@@H]1CCCCO[C@H](CN(C)C(=O)Nc2ccc(F)cc2)[C@@H](C)CN([C@H](C)CO)C(=O)c2cc(NS(C)(=O)=O)ccc2O1	-0.1
C[C@H]1CN([C@@H](C)CO)C(=O)c2cc(NC(=O)Nc3ccc4c(c3)OCO4)ccc2O[C@H]1CN(C)Cc1ccc(-c2ccccc2)cc1	-3.2
CCCCCCOc1ccc(C(=O)O)cc1	0.2
COc1ccc2c3c(n(C)c2c1)[C@H](CO)N(C(=O)Cc1ccccc1)CC31CCN(C(C)=O)CC1	-0.4
C[C@@H]1CN([C@@H](C)CO)C(=O)c2cccc(NC(=O)c3ccncc3)c2O[C@@H]1CN(C)Cc1ccccc1	0.0
COC(=O)[C@@H]1[C@@H](CO)[C@@H]2Cn3c(ccc(-c4cccc(F)c4)c3=O)[C@@H]2N1CC1CC1	-0.3
CCC(=O)N1[C@@H](CO)[C@@H]2c3ccccc3N(C(=O)Nc3ccccc3Cl)C[C@@H]21	0.2
C[C@@H]1CN([C@H](C)CO)S(=O)(=O)c2ccc(-c3ccccc3)cc2O[C@H]1CN(C)S(C)(=O)=O	57.6*
CCNC(=O)Nc1ccc2c(c1)C(=O)N(C)[C@H]1CC[C@H](CC(=O)NCC3CC3)O[C@H]1CO2	-0.1
C[C@@H]1CN([C@H](C)CO)C(=O)c2cc(NS(=O)(=O)c3cccs3)ccc2O[C@H]1CN(C)C(=O)Nc1ccc(F)cc1	0.2
O=c1[nH]c(CSc2ncnc3sc(-c4ccccc4)cc23)nc2ccccc12	-0.6
CCC(=O)N1[C@@H]2c3ccc(/C=C/c4ccccc4)c(=O)n3C[C@@H]2[C@@H](CO)[C@@H]1C(=O)OC	0.2
C[C@@H]1CN([C@@H](C)CO)C(=O)c2cc(C#Cc3ccncc3)cnc2O[C@H]1CN(C)Cc1ccncc1	0.3
CN(CC(=O)Nc1ccc(Br)cc1)Cc1ccccc1	97.4*
Cc1ccc(S(=O)(=O)NCC(=O)N(CC(=O)NCc2ccco2)Cc2ccccc2)cc1	0.4
C[C@H](CO)N1C[C@H](C)[C@H](CN(C)C(=O)Nc2ccc(C(F)(F)F)cc2)Oc2c(NC(=O)Nc3ccc(F)cc3)cccc2C1=O	22.1
O=C(CN1CCN(S(=O)(=O)N2CCOCC2)CC1)Nc1ccc(Cl)c(Cl)c1	0.1
CCSS(=O)(=O)c1cccc2cccnc12	-0.1
C[C@@H]1CN([C@@H](C)CO)C(=O)Cc2cc(NC(=O)C3CC3)ccc2O[C@@H]1CN(C)Cc1ccc2c(c1)OCO2	48.8*
CNC[C@@H]1Oc2c(NC(=O)c3nc4ccccc4s3)cccc2C(=O)N([C@@H](C)CO)C[C@H]1C	0.1
C[C@@H]1CN([C@H](C)CO)C(=O)Cc2cc(NC(=O)CCC(F)(F)F)ccc2O[C@H]1CN(C)C(=O)Nc1ccc(F)cc1	3.4
Cc1noc(C)c1NC(=O)N(C)C[C@@H]1Oc2ccc(NS(=O)(=O)c3cccs3)cc2C(=O)N([C@H](C)CO)C[C@H]1C	-8.2
Cc1noc(C)c1NC(=O)N(C)C[C@H]1Oc2ccc(NS(=O)(=O)c3cccs3)cc2C(=O)N([C@H](C)CO)C[C@@H]1C	255.2*!
CO[C@H]1CN(C)C(=O)c2ccc(NS(=O)(=O)c3ccccc3C)cc2OC[C@@H](C)N(C)C[C@@H]1C	-0.2
O=C(C1CCCCC1)N1CC[C@@H]2[C@H](CO)Nc3ccc(C#Cc4ccc(F)cc4)cc3[C@@H]21	22.4

High-throughput results as filed in PubChem.
